Measurements reported in ChEMBL document CHEMBL4513216, “Probing the Open Global Health Chemical Diversity Library for Multistage-Active Starting Points for Next-Generation Antimalarials” (ACS Infect Dis, 2020).

Experiment: Toxicity liver stage against HepG2, at 10uM
Type: cell-based
Design: test concentration 10 uM, cell line HepG2-A16-CD81EGFP
Conditions: human, HepG2-A16-CD81EGFP cells; read-out: INHIBITION
In short: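 Uninfected HepG2-A16-CD81EGFP cells, 3 × 10^3 per well, 1536-well, plated on prespotted compound at 10 μM final, parasite-free screening media added to match infected plates; puromycin 10 μM positive, DMSO 0.5% negative; run in parallel with 48 h PbLuc assay at 37 °C, 5% CO2; viability by CellTiter-Glo luminescence, normalized to controls.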

| Structure (SMILES) | cytotoxicity at 10 µM [%] |
| --- | --- |
| CC(C)c1nnc(NC(=O)CN2C(=O)c3ccccc3NC2C(C)C)s1 (stereo unspecified) | -10.2 |
| O=C(C1CC(=O)N(c2n[nH]c3cc(Br)ccc23)C1)N1CCSCC1 (stereo unspecified) | -1.91 |
| CCOCc1ncn2c1CN(C(=O)Nc1cccc(F)c1)CC2 | 1.03 |
| CN(C)C(=O)N1CC[C@@H](O)[C@@H]1Cc1cnn(C)c1 | 7.02 |
| Cc1n[nH]c2c1C(c1ccsc1)SCC(=O)N2 (stereo unspecified) | 4.21 |
| CN1CCc2c(C#N)c(NCc3ccco3)n3cnnc3c2C1 | -13.7 |
| Cc1cnc(NC(=O)C(C)Oc2ccc3c(c2)OCO3)s1 (stereo unspecified) | -5.22 |
| CCNS(=O)(=O)c1cccc(CSC)c1 | 5.5 |
| Cc1cc(C)n(CC(=O)N2CCC(c3ccn4nccc4n3)CC2)n1 | -0.0825 |
| CCC(C)NC(=O)c1cc(S(=O)(=O)N(C)C)c(C)s1 (stereo unspecified) | -2.75 |
| Cc1cc(C)nc(Nc2nccnc2C2CCCN(C(CO)CO)C2)n1 (stereo unspecified) | 0.216 |
| CN1CCCC(c2nccnc2-c2cccc(C(F)(F)F)c2)C1 (stereo unspecified) | 7.75 |
| Cc1cc(C)nc(N2CCC(c3cc(CCO)[nH]n3)C2)n1 (stereo unspecified) | 4.15 |
| Cc1cc(C2CCCN(S(=O)(=O)c3cn[nH]c3)C2)ccn1 (stereo unspecified) | -1.77 |
| CCn1ncc(CN2CCC(O)(Cn3ccc4ncccc43)CC2)c1C | -0.692 |
| O=C(O)CCc1cccc(C2CCCN2Cc2cccc(Cl)c2)n1 (stereo unspecified) | -22.6 |
| CN(CC(=O)N(C)C(c1cccnc1)c1ccc(F)c(F)c1)C1CC1 (stereo unspecified) | -3.57 |
| CCS(=O)(=O)NCCN1CCN(C(C#N)c2ccccc2)CC1 (stereo unspecified) | -4.04 |
| Cc1ccc(C(=O)NC2CCCN(S(C)(=O)=O)C2)c(=O)[nH]1 (stereo unspecified) | 10.6 |
| Cc1cc(NC(=O)CO)nn1-c1ccc(Cl)cc1Cl | -142 |
| CN(Cc1nc(CS(C)(=O)=O)no1)c1ccccc1 | 4.04 |
| COC(=O)CC1CSCCN1C(=O)CCc1c(C)nn(C)c1C (stereo unspecified) | -2.65 |
| COc1ccc(OCc2noc(CN(C)C3CCS(=O)(=O)C3)n2)cc1 (stereo unspecified) | 12.5 |

| Structure (SMILES) | cytotoxicity at 10 µM [%] |
| --- | --- |
| O=C1CCCN1CCc1nc(-c2ccsc2)no1 | -1.22 |
| CC(C)CC(NC(=O)c1ccc[nH]1)C(=O)N1CCC(CO)CC1 (stereo unspecified) | 6.74 |
| Cc1nnc(C(C)Nc2cccc(COCCc3ccccc3)c2)o1 (stereo unspecified) | -3.51 |
| Cc1cc(C(=O)Cn2cnnc2[S+](C)[O-])cc(C)c1F (stereo unspecified) | 4.31 |
| CS(=O)(=O)CCCNC1CCCN(Cc2noc(C3CC3)n2)C1 (stereo unspecified) | 1.15 |
| CS(=O)(=O)c1ccc(OCCNCc2cccc(O)c2)cc1 | 2.21 |
| COc1ccc(C2CCCN2Cc2nnnn2C2CC2)cc1OC (stereo unspecified) | 2.49 |
| O=C(NCCOc1ncc(Cl)cc1Cl)c1cccnc1 | -3.23 |
| C=C(C)CN(CC)C(=O)c1cc(F)ccc1N1CCN(C)CC1 | -1.18 |
| CC1CN(c2ccc(CNC(=O)NCCn3ccnc3)cn2)CCO1 (stereo unspecified) | 8.4 |
| CC(O)CN1CCC(CN(C)CCC(=O)NC2CCCCC2)CC1 (stereo unspecified) | 4.11 |
| CCC1C(=O)NCCN1c1nccc(C)n1 (stereo unspecified) | 0.889 |
| CC(NC1CCN(CC(=O)N(C)C)CC1)c1cnn(C(C)C)c1 (stereo unspecified) | -0.54 |
| O=C(CCN1CCCCCC1c1ccco1)N1CCOCC1 (stereo unspecified) | 6.14 |
| Cc1cnn(CCNCC(=O)N(C)C(C)c2ccccc2)c1 (stereo unspecified) | 8.83 |
| COc1ccccc1C(C)(C)NC(=O)NCCC(=O)NC1CCCC1 | 8.42 |
| CC1CCCN1C1CCN(C(=O)c2cccc(F)c2)CC1 (stereo unspecified) | 5.93 |
| c1ccc2[nH]c(C3CCN(Cc4nnc(C5CC5)o4)CC3)cc2c1 | 3.65 |
| CCS(=O)(=O)c1ccc(N2CCC(NC(C)=O)CC2)cc1 | 10.6 |
| O=C(Cc1ccc(F)cc1)NCCNCC1CNc2ccnn2C1 (stereo unspecified) | -3.47 |
| Cc1c(Br)cccc1C(=O)NC(C)CN1CCCC1=O (stereo unspecified) | -1.58 |
| CSc1ccc(C(CNC(=O)C2CC2)N2CCc3sccc3C2)cc1 (stereo unspecified) | -5.31 |
| CC(C)(C)c1n[nH]c(C2CN(C(=O)c3cc(Cl)c[nH]3)CCO2)n1 (stereo unspecified) | -10.6 |

| Structure (SMILES) | cytotoxicity at 10 µM [%] |
| --- | --- |
| CC1N(c2cnn(C)c2)C(=O)COC12CCN(Cc1ccoc1)CC2 (stereo unspecified) | 0.997 |
| CN1CC2(COCCN(c3ncccn3)C2)OCC1=O (stereo unspecified) | -112 |
| CS(=O)(=O)Nc1ccc(-n2c(CCCO)nc3ccccc32)cn1 | -3.14 |
| CCC(C(=O)NCC1CCN(c2cnn(C)c(=O)c2)CC1)n1cccn1 (stereo unspecified) | 6.01 |
| O[C@@]1(CNCCCNc2cccnc2)CCCN2CCCC[C@@H]21 | -3 |
| NC(=O)c1ccc(C2CCCN2C(=O)Cn2nc3ccccc3n2)s1 (stereo unspecified) | 9.15 |
| Cc1[nH]c(=O)[nH]c(=O)c1CN1CCCC(CCc2ccccc2F)C1 (stereo unspecified) | -4.19 |
| Cc1cc(C)nc(N2CCN(Cc3cc4n(n3)CCNC4)CC2)n1 | -8.46 |
| CCN(CC)CCn1cnc(-c2ccccc2)c1-c1cnc(C)s1 | 3.33 |
| CC(C)c1nnc2sc(CC3CCS(=O)(=O)CC3)nn12 | 4.62 |
| CCCC1CCN(C(=O)c2coc(COc3ccc(OC)cc3)n2)C1 (stereo unspecified) | -0.551 |
| CCc1oc(C(=O)N2CCC(N(CC)C(C)=O)C2)cc1CN(CC)CC (stereo unspecified) | 8.31 |
| CN(C)C(=O)c1coc(COc2ccccc2)n1 | -7.3 |
| Cc1ccc(C(C(=O)NCc2n[nH]c(N)n2)N(C)C)cc1 (stereo unspecified) | 0.529 |
| C[C@@H]1CN(CC(=O)NCc2ccccn2)C[C@]1(C)O | -5.68 |
| Cn1ncc2c(N3CC[C@H](O)C3)nc(-c3ccncc3)nc21 | 4.63 |
| CCCc1nc(N2CC[C@@H](c3ccc4c(c3)OCO4)[C@H](O)C2)no1 | -9.87 |
| c1cc(-c2ccn(CCN3CCCC3)n2)cc(-c2nccs2)c1 | -8.96 |
| CCCN1CCN(C(=O)c2cnccc2C)[C@H]2CS(=O)(=O)C[C@H]21 | -1.7 |
| O=C(O)CN1CCc2onc(C(c3ccccc3)c3ccccc3)c2C1 | -0.849 |
| CN(Cc1cc2cc(F)ccc2[nH]1)C(=O)C1CC(=O)N(C(C)(C)C)C1 (stereo unspecified) | 0.993 |
| CN1CC2(CCCN(Cc3nnc(-c4cccc(F)c4)o3)C2)OC1=O (stereo unspecified) | -1.66 |
| CC(C)c1noc(CN2CCC3(CCCO3)CCC2=O)n1 (stereo unspecified) | 0.145 |

| Structure (SMILES) | cytotoxicity at 10 µM [%] |
| --- | --- |
| CC(C)c1nn(C)c(N(C)C)c1CNCc1ccc2c(c1)OCCO2 | -12.6 |
| Cc1ccc(OCCN2CCC(c3ccnn3CCO)CC2)cc1 | -3.29 |
| CCN1CCOC(CNCc2ccccc2OCc2ccncc2)C1 (stereo unspecified) | -8.57 |
| CC(=O)N1CCCN(C(=O)c2ccc(Cn3ccccc3=O)o2)CC1 | -1.4 |
| Cc1ccc(CC(=O)N2CCOCC2c2ncon2)cc1 (stereo unspecified) | -2.03 |
| CC(C(=O)N1CCCN(Cc2ccc(C#N)cc2)CC1)n1cccn1 (stereo unspecified) | -5.6 |
| CCN1CCN(C2CCN(Cc3nc(CCOC)no3)CC2)C1=O | -9.44 |
| Cn1c(NCC(O)c2ccc(Cl)cc2)c(C#N)c(=O)n(C)c1=O (stereo unspecified) | -3.27 |
| Cc1cc(C)n(C2CCCN(C(=O)Cc3cccc(F)c3)C2)n1 (stereo unspecified) | -8.09 |
| Cc1nc(CN2CCCC(NCCCOc3ccc(F)cc3)C2)no1 (stereo unspecified) | -7.03 |
| CN(CC(=O)NC1(C)CCS(=O)(=O)C1)Cc1ccc(Br)cc1 (stereo unspecified) | -1.4 |
| Cn1cc(CCC(=O)N2CCCC(n3cncn3)C2)cn1 (stereo unspecified) | -15.1 |
| CCCc1n[nH]c(C2CN(C(=O)CCn3ccccc3=O)CCO2)n1 (stereo unspecified) | -0.438 |
| Cc1nn(C)c(N(C)C)c1CNCc1cccnc1OC(C)C | -0.924 |
| Cc1ccc(N2CCCC(NCc3ccccn3)C2)nn1 (stereo unspecified) | 0.301 |
| O=C(NCCn1ccnc1)N1CCN(Cc2ccsc2)CC1 | -15.3 |
| COC(=O)c1cccn1C1CCN(S(=O)(=O)c2ccccc2)CC1 | -11.1 |
| O=C(COc1ccccc1Cl)N1CCCC(n2ccnc2)C1 (stereo unspecified) | -21.9 |
| CC(Cn1cccn1)NC(=O)NCc1ccc(S(C)(=O)=O)cc1 (stereo unspecified) | 3.64 |
| O=C(CCc1ccsc1)N1CCC(N2CCNC2=O)CC1 | -0.546 |
| Cc1cn2c(n1)CCC(NC(=O)c1csc(C(C)C)n1)C2 (stereo unspecified) | -16.4 |
| CC(C)c1cc(NC(=O)CN2CCCC2Cn2cccn2)on1 (stereo unspecified) | -8.35 |
| CCc1noc(C)c1C(=O)N1CCCC1Cn1cc(C)cn1 (stereo unspecified) | -6.46 |

| Structure (SMILES) | cytotoxicity at 10 µM [%] |
| --- | --- |
| CC(C)c1nn(C)c(N2CCOCC2)c1CN[C@H](C)CO | -7.67 |
| Cc1nc(CN(Cc2cccs2)C2CCS(=O)(=O)C2)oc1C (stereo unspecified) | -6.46 |
| CCS(=O)(=O)N1CC[C@H]2CO[C@H](CN(C)C)[C@H]2C1 | -72 |
| CNC(=O)CN1CCCC12CCN(Cc1c[nH]cn1)CC2 | 0.312 |
| COCCC(=O)N1CCCC2(CCCN2Cc2ccccc2F)C1 (stereo unspecified) | 8.01 |
| O=S(=O)(c1cccs1)N1Cc2nc(CN3CCCCC3)oc2C1 | -121 |
| COCC1CN(c2ncc(F)cn2)Cc2cnn(C)c21 (stereo unspecified) | 4.02 |
| Cn1ccnc1CN1CCc2onc(COCC3CC3)c2C1 | 6.86 |
| Cc1cccc(C(=O)N2C[C@@H](C)[C@@]3(CCN(c4ccsc4)C3=O)C2)n1 | -78.9 |
| Cc1ncnc2c1CCN(C(=O)c1ccncc1)CC2 | 12 |
| CCC(C)N1Cc2c(C(=O)N3CCOCC3)nn(C)c2C1 (stereo unspecified) | -95.9 |
| O=S(=O)(C1CC1)N1CCC2(CCCN(c3ncccn3)C2)C1 (stereo unspecified) | -4.02 |
| O=C(c1cccs1)N1CC[C@@H](N2CCOCC2)[C@@H]1Cc1ccccc1 | -81.6 |
| N#Cc1cccc(CN2C[C@H](OCC3CCOCC3)[C@H]3COC[C@H]32)c1 | -0.82 |
| CN(C)CCNC(=O)c1cc(-c2cnc(N3CCOCC3)nc2)cn1C | -78.2 |
| Cc1cccc(N2CCC3(CCN(C(=O)c4cccnc4)CC3)C2)n1 | -0.482 |
| Cn1ccnc1CN1CCN2C[C@H](OCc3cccnc3)C[C@H]2C1 | -1.29 |
| CC(C)CNC(=O)[C@H]1C[C@H]2CN(C(=O)Nc3ccc(F)cc3)C[C@@H]1O2 | 0.428 |
| Cc1cc(C)c(Cn2cncn2)cc1CN1CC[C@@H]2CC[C@H](C1)N2 | -3.96 |
